Activity calls are given as the source filed them. The rule behind the calls is not given here.

The source of these data is ChEMBL document CHEMBL1134472, “Synthesis and NMR-driven conformational analysis of taxol analogues conformationally constrained on the C13 side chain” (2001).

Test [1] has as its target Tubulin alpha chain (Sus scrofa) (UniProt P02550). The experiment in a line: Tubulin binding with reference to taxol was determined by tubulin assembly assay. In a few lines: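 Activity is the ED50 in a tubulin assembly assay, given as a ratio to the paclitaxel ED50 from the same assay.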
In another test the test system is MCF7. Briefly: Cytotoxicity against MCF-7 cells with reference to taxol. As to conditions: Homo sapiens. The test is classed as functional. In a few lines: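 Result is the test compound's ED50 in MCF7 cells divided by the paclitaxel ED50 from the same cytotoxicity assay.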

Sequence of Tubulin alpha chain (Sus scrofa) (P02550 whole entry, looked up): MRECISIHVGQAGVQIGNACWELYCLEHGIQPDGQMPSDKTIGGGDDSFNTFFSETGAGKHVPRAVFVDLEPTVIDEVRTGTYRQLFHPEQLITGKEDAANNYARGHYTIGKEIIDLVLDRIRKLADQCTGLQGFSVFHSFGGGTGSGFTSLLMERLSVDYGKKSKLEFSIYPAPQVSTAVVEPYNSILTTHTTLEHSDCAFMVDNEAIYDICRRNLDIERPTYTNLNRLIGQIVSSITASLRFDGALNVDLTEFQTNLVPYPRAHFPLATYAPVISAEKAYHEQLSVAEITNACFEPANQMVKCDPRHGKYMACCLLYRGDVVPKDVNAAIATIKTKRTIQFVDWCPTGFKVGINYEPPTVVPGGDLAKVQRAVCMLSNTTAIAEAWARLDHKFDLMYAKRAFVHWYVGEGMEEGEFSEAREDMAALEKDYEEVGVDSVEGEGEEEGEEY

As for `CC(=O)O[C@@]12CO[C@@H]1C[C@H](O)[C@@]1(C)C(=O)[C@H](O)C3=C(C)C(OC(=O)[C@@]4(O)Cc5ccccc5[C@@H]4NC(=O)OC(C)(C)C)C[C@@](O)([C@@H](OC(=O)c4ccccc4)[C@H]21)C3(C)C` (stereo not given in full), the ED50/ED50(Taxol) (dimensionless ratio) in test [1] is 7.

Turning to `CC(=O)O[C@@]12CO[C@@H]1C[C@H](O)[C@@]1(C)C(=O)[C@H](O)C3=C(C)C(OC(=O)[C@@]4(O)CCc5ccccc5[C@@H]4NC(=O)OC(C)(C)C)C[C@@](O)([C@@H](OC(=O)c4ccccc4)[C@H]21)C3(C)C` (stereo not given in full), in test [1], the ED50/ED50(Taxol) (dimensionless ratio) is 30. The compound also returned an ED50/ED50(Taxol) with MCF7 of 239 dimensionless ratio.

With `CC(=O)O[C@H]1C(=O)[C@@]2(C)[C@H]([C@H](OC(=O)c3ccccc3)[C@]3(O)C[C@H](OC(=O)[C@H](O)[C@@H](NC(=O)c4ccccc4)c4ccccc4)C(C)=C1C3(C)C)[C@]1(OC(C)=O)CO[C@@H]1C[C@@H]2O` [PACLITAXEL], the ED50/ED50(Taxol) with MCF7 turned out to be 4 dimensionless ratio. Take `CC(=O)O[C@H]1C(=O)[C@@]2(C)[C@H]([C@H](OC(=O)c3ccccc3)[C@]3(O)CC(OC(=O)[C@@]4(O)Cc5ccccc5[C@@H]4NC(=O)c4ccccc4)C(C)=C1C3(C)C)[C@]1(OC(C)=O)CO[C@@H]1C[C@@H]2O` (stereo not given in full): in test [1], the ED50/ED50(Taxol) (dimensionless ratio) stood at 4. Moreover, in the test with MCF7, the ED50/ED50(Taxol) turned out to be 9 dimensionless ratio. On to `CC(=O)O[C@H]1C(=O)[C@@]2(C)[C@H]([C@H](OC(=O)c3ccccc3)[C@]3(O)CC(OC(=O)[C@@]4(O)CCc5ccccc5[C@@H]4NC(=O)c4ccccc4)C(C)=C1C3(C)C)[C@]1(OC(C)=O)CO[C@@H]1C[C@@H]2O` (stereo not given in full), for which the ED50/ED50(Taxol) (dimensionless ratio) in test [1] was 42. The ED50/ED50(Taxol) in the test with MCF7 came to 333 dimensionless ratio. For `CC(=O)O[C@H]1C(=O)[C@@]2(C)[C@H]([C@H](OC(=O)c3ccccc3)[C@]3(O)CC(OC(=O)[C@]4(O)Cc5ccccc5[C@@H]4NC(=O)c4ccccc4)C(C)=C1C3(C)C)[C@]1(OC(C)=O)CO[C@@H]1C[C@@H]2O` (stereo not given in full), the ED50 result in test [1] was “inactive”. The ED50/ED50(Taxol) in the test on MCF7 was 1600 dimensionless ratio.
